Four compounds from ChEMBL document CHEMBL3232873, “Development of a bioavailable μ opioid receptor (MOPr) agonist, δ opioid receptor (DOPr) antagonist peptide that evokes antinociception without development of acute tolerance” (J Med Chem, 2014) can be followed below.

Assay [1] addresses Mu-type opioid receptor (Rattus norvegicus) (UniProt P33535). Nature of the assay: Agonist activity at rat mu opioid receptor expressed in rat C6 cells assessed as stimulation of [35S]-GTPgammaS binding after 1 hr by GF/C filters relative to control. It counts as functional, cell-based. In outline:
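C6 glioma membranes (rat MOPr, stable; 10–20 μg protein) incubated 1 h at room temperature in 50 mM Tris-HCl, 100 mM NaCl, 5 mM MgCl2, pH 7.4, with 0.1 nM [35S]GTPγS, 30 μM GDP and varying peptide concentrations. GF/C filtration, counting. […] EC50 and maximum from nonlinear regression. At least three assays in duplicate.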

The target in assay [2] is Kappa-type opioid receptor (Homo sapiens) (UniProt P41145). Nature of the assay: Agonist activity at human kappa opioid receptor expressed in rat C6 cells assessed as stimulation of [35S]-GTPgammaS binding after 1 hr by GF/C filters relative to control. The class given is functional, cell-based. A general note: GTPγS resists hydrolysis and so accumulates on activated G proteins.

Assay [3] addresses Delta-type opioid receptor (Rattus norvegicus) (UniProt P33533). Nature of the assay: Antagonist activity at rat delta opioid receptor expressed in rat C6 cells assessed as [35S]-GTPgammaS binding after 1 hr by GF/C filters. It counts as functional, cell-based. In a few lines: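 Membranes (10–20 μg protein/well) from C6 glioma cells stably expressing rat DOPr were incubated 1 h at room temperature in 50 mM Tris-HCl, 100 mM NaCl, 5 mM MgCl2, pH 7.4, with 0.1 nM [35S]GTPγS and 30 μM GDP. Bound label was filtered, washed 10× with cold buffer, and scintillation-counted. Ke was derived by formula using a single peptide concentration. Mean ± SEM, ≥3 assays in duplicate.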

Assay [4] shares this target. Nature of the assay: Agonist activity at rat delta opioid receptor expressed in rat C6 cells assessed as stimulation of [35S]-GTPgammaS binding after 1 hr by GF/C filters relative to control. The class given is functional, cell-based. In outline:
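Membranes (10–20 μg protein) from C6 glioma cells stably expressing rat DOPr, incubated 1 h at room temperature in 50 mM Tris-HCl, 100 mM NaCl, 5 mM MgCl2, pH 7.4, with 0.1 nM [35S]GTPγS, 30 μM GDP and varied peptide concentrations. GF/C filtration, scintillation counting. […] At least three assays in duplicate.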

Assay [5] has as its system Mus musculus. Nature of the assay: Antinociceptive effect in C57BL/6 mouse assessed as maximum effect at 10 mg/kg, ip after 30 mins by acute tolerance/warm water tail withdrawal assay. It counts as functional, organism-based. On the set-up: dose 10 mg/kg. In outline: (§1)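 Separate groups of C57BL/6 mice got ip saline or 10 mg/kg compound after baseline, with 50 °C tail-withdrawal latency (20 s cutoff) at 15, 30, 45, 60 and 90 min. At 90–120 min all mice received 10 mg/kg ip, read at 15, 30, 60 and 90 min. AUC over baseline was computed per mouse and averaged by group; naive and pretreated groups compared by t-test.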

Assay [6] has as its system Mus musculus. Nature of the assay: Antinociceptive effect in C57BL/6 mouse assessed as maximum effect at 10 mg/kg, ip after 90 mins followed by treated with second dose measured up to 200 mins by acute tolerance/warm water tail withdrawal assay. The class given is functional, organism-based. Details: dose 10 mg/kg. In a few lines: as §1
Assay [7] concerns Mus musculus. Nature of the assay: Antinociceptive effect in C57BL/6 mouse assessed as tail withdrawal latency at 10 mg/kg, ip by warm water tail withdrawal assay in presence of 3.2 mg/kg, ip naltrexone nonselective opioid antagonist. The class given is functional, organism-based. In outline:
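C57BL/6 mice, both sexes. Saline or 3.2 mg/kg naltrexone ip 30 min before 10 mg/kg test compound ip, all in saline. Tail-withdrawal latency in 50 °C water (20 s cutoff) read 30 min after pretreatment and 30 min after test injection.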

The subject of assay [8] is Mus musculus. Nature of the assay: Antinociceptive effect in C57BL/6 mouse assessed as maximum effect at 10 mg/kg, ip after 90 mins by acute tolerance/warm water tail withdrawal assay. Details: dose 10 mg/kg. The class given is functional, organism-based. In a few lines:
as §1

For assay [9], the system named is Mus musculus. Nature of the assay: Antinociceptive effect in C57BL/6 mouse assessed as tail withdrawal latency at 10 mg/kg, ip measured between 30 and 60 mins by warm water tail withdrawal assay relative to 20 secs cutoff time. The class given is functional, organism-based. On the set-up: dose 10 mg/kg.
Assay [10] is filed under the species Mus musculus. Nature of the assay: Antinociceptive effect in C57BL/6 mouse assessed as tail withdrawal latency by warm water tail withdrawal assay relative to 20 secs cutoff time. It counts as functional, organism-based. In a few lines: (§2)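 Adult male and female C57BL/6 mice (20–35 g, 8–16 weeks). Saline ip, then baseline latency 30 min later. Cumulative ip doses in saline were given at 30 min intervals, with latency read 30 min after each dose. Tail tip (2–3 cm) placed in 50 °C water; withdrawal or flick latency recorded, 20 s cutoff.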

Assay [11] relates to Mus musculus. Nature of the assay: Antinociceptive effect in C57BL/6 mouse assessed as tail withdrawal latency at 10 mg/kg, ip by warm water tail withdrawal assay relative to 20 secs cutoff time. The class given is functional. The note with it: route intraperitoneal. In a few lines:
as §2

Activity calls are given as the source filed them. *1 amine or outer side, *2 acyl side, *3 side chain or, on linkers, in order; H or OH if unused. Where a SMILES comes first, the peptide text is derived from it. Bridges are numbered along the chain shown (N, C = ends). [ ]: non-standard residue; d: D form. The star is where a group is joined. βGlc = OC[C@H]1O[C@@H](*)[C@H](O)[C@@H](O)[C@@H]1O; Dmt = Cc1cc(O)cc(C)c1C[C@H](N)C(=O)O; dPen = CC(C)(S)[C@@H](N)C(=O)O; Aic = NC1(C(=O)O)Cc2ccccc2C1; CH2CH2 = C(C[*:2])[*:1]

Delta-type opioid receptor (Rattus norvegicus), sequence (P33533 whole entry): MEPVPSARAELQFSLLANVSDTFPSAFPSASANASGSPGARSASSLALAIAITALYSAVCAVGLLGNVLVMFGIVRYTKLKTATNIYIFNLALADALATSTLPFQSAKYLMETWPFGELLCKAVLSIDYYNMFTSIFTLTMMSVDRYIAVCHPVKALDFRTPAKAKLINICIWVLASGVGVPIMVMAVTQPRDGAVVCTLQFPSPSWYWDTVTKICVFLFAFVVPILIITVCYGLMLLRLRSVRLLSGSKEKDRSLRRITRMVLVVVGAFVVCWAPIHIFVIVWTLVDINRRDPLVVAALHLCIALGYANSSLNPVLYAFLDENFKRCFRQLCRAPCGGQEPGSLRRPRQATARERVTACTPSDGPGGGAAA
Kappa-type opioid receptor (Homo sapiens), sequence (P41145 whole entry): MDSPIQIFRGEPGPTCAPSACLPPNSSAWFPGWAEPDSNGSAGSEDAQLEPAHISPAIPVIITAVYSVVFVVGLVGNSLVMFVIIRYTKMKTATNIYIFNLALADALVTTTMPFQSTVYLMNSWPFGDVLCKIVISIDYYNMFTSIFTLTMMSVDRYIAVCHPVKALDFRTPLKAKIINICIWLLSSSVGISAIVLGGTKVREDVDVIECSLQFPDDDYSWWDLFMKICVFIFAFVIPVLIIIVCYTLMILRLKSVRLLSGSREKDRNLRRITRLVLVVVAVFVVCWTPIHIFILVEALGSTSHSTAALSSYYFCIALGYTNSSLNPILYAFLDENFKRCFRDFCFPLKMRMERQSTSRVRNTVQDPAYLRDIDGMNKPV
Mu-type opioid receptor (Rattus norvegicus), sequence (P33535 whole entry): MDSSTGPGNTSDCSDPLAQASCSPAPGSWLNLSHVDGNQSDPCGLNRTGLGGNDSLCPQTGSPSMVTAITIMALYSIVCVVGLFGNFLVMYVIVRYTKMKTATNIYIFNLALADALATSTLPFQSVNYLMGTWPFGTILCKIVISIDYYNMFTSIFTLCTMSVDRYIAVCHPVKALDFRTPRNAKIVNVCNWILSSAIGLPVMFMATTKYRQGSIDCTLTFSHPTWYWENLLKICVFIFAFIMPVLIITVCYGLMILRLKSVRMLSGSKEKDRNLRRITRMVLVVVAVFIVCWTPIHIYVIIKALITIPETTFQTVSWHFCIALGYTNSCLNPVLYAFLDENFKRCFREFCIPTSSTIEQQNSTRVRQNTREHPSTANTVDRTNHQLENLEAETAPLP

On to `Cc1cc(O)cc(C)c1C[C@H](N)C(=O)N[C@@H]1CSCCSC(C)(C)[C@H](C(=O)O)NC(=O)C2(Cc3ccccc3C2)NC1=O` (H-[Dmt][dC][Aic][dPen]-OH; linker 2-4 via CH2CH2), for which the Efficacy in assay [1] was determined as 59%. In addition, the Efficacy entry in [2] and in [4] was “inactive” in each case. Also, the Ke in assay [3] was determined as 4.4 nM.

Take `Cc1cc(O)cc(C)c1C[C@H](N)C(=O)N[C@@H]1CSCCSC(C)(C)[C@H](C(=O)N[C@@H](CO[C@@H]2O[C@H](CO)[C@@H](O)[C@H](O)[C@H]2O)C(N)=O)NC(=O)C2(Cc3ccccc3C2)NC1=O` (H-[Dmt][dC][Aic][dPen]S(βGlc)-NH2; linker 2-4 via CH2CH2): the result in assay [5], in [6] and in [9] was Active. The Efficacy entry in assay [2] and in assay [4] was “inactive” in each case. The result in assay [7] and in assay [8] was inactive. The Ke in assay [3] was 6.1 nM. Moreover, the Activity entry is “Dose-dependent effect” in assay [10] and 80% in assay [11].

With `Cc1cc(O)cc(C)c1C[C@H](N)C(=O)N[C@@H]1CSCCSC(C)(C)[C@H](C(=O)N[C@@H](CO)C(N)=O)NC(=O)C2(Cc3ccccc3C2)NC1=O` (H-[Dmt][dC][Aic][dPen]S-NH2; linker 2-4 via CH2CH2), the Efficacy entry in assay [2] and in assay [4] was “inactive” in each case.

As for `Cc1cc(O)cc(C)c1C[C@H](N)C(=O)N[C@@H]1CSCCSC(C)(C)[C@H](C(=O)N[C@@H](CO)C(=O)O)NC(=O)C2(Cc3ccccc3C2)NC1=O` (H-[Dmt][dC][Aic][dPen]S-OH; linker 2-4 via CH2CH2), the Efficacy result in assay [2] and in assay [4] was “inactive” in each case.
